From PubChem
Insulin prom inh: TRM-6 insulin promoter activity inhibition; inhibition, % at 2 µM; AID 1273; TRM-6 cells (human fetal islet line), insulin promoter-eGFP reporter, imaging; reporter expression induced with tamoxifen; 130,000 tested, 0.9% active;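 active = inhibition above the mean plus 3 SD, with well images judged a real hit on visual review, cut at about 60% in these data, passing the limit was not always enough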
bCat nuc transl: alters nuclear translocation of beta-catenin in HeLa cells; immunofluorescence imaging; nuclear translocation activity, % at 5 µM; 190,000 tested, 0.3% active; AID 1665;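 active = nuclear translocation activity above 50% at 5 µM, with a well cell count of 50 or more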;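 also: per-cell ratio of nuclear to cytoplasmic median beta-catenin stain intensity; plate controls were DMSO negative control for no effect and GSK-3 inhibitor IX positive control for full effect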
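Read-out: Nuclear/cytoplasmic beta-catenin signal ratio, % activation | Assay system: Human HeLa cell line | Times: 24 h compound exposure at 37°C, 5% CO2 | Signal: Fluorescence imaging of beta-catenin antibody stain plus DAPI | Dosing: 5 µM primary, 0.02–20 µM confirmation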
HSV augment: HSV replication enhancement. HSV replication augmentation in cells, fold increase. maximum fold increase. 220,000 tested, 0.005% active; in the data active = maximum fold increase above about 1.5; tested in PC3 cells
MT stabilizer: microtubule stabilizers in HeLa cells | HeLa tubulin immunostaining HCS, 24 h; share of cells brighter than vehicle mean+2SD | % tubulin-high responders, % at 10 µM | 200,000 tested, 0.83% active;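 active = plate Z-score above 3 for both tubulin-high and condensed-nucleus cell shares, with cell loss under 80%, at 10 µM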;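 also: anti alpha tubulin signal scored within the nucleus-defined area of each cell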
ROMK primary: human ROMK K+ channel modulation, primary screen; B-score at 10 µM; AID 1918; 130,000 tested, 2% active; Tet-inducible ROMK, thallium flux fluorescence; actives lie on both sides;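 active = signal ratio slope over the read window, or its plate-corrected B-score, at least 3 SD from the plate mean, either direction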;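 also: B-score of the F/F0 ratio slope over 7 to 12 s after thallium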
Target sequence (P48048 whole entry, looked up): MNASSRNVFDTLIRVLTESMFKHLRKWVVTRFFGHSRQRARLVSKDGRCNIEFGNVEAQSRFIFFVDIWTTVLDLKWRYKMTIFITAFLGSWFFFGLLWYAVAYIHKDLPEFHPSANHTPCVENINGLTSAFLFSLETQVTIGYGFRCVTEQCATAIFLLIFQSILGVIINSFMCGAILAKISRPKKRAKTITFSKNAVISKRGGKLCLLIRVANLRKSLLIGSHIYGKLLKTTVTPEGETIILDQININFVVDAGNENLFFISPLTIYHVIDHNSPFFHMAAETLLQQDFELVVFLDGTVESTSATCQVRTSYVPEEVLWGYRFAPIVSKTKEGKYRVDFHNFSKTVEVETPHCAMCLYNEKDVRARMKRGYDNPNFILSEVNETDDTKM
An asterisk follows results filed as active; i = inactive; . = no result given. Compounds with a hit are over-represented: about 2.4% of the library has one in this group of screens.

SMILES	Insulin prom inh	bCat nuc transl	HSV augment	MT stabilizer	ROMK primary
CCOc1ccccc1NC(=O)c1cc(C(=O)c2cc(Br)ccc2O)coc1=N	41	.	i	12*	-0.12
Cc1[nH][nH]c(=O)c1C(c1c(C)[nH][nH]c1=O)c1cn(C)c2ccccc12	.	4	i	6	0.27
CC(C)c1ccc(/C=N/NC(=O)c2cccc(Cl)c2)cc1	i	.	i	23*	2.7
O=C(N/N=C/c1ccc2c(c1)OCO2)c1ccc2c(c1)OCCO2	-29	.	i	12*	1.9
O=C(NC(=S)Nc1ccc(Cl)cn1)C(c1ccccc1)c1ccccc1	7	1	i	36*	.
CCCNC(=O)c1c(CSc2ccc(Cl)cc2)noc1C(=O)NCc1ccccc1	.	.	i	.	.
O=C(C[n+]1ccc(-c2nnc3n2CCC3)cc1)c1ccc(Cl)cc1	-75	0	i	1	0.96
CCOC(=O)CCn1cc(F)c(=O)n(Cc2ccccc2)c1=O	.	-6	i	4	0.67
CC(C)Cn1c(N)c(C(=O)COC(=O)c2ccc(F)cc2)c(=O)n(C)c1=O	17	-2	i	3	0.28
CCC(=O)n1nc(-c2ccc(OC)cc2)nc1SC	89*	.	i	2	.
O=C(c1ccccc1F)N(NC(=O)C(O)(c1ccccc1)c1ccccc1)c1ccccc1	.	0	i	3	.
Cc1ccc(C2CC(c3ccc(Cl)cc3)=NNC2=O)cc1 (stereo unspecified)	.	3	i	1	-2.1
Cc1ccc(NC(=O)CNc2ccc(OC(C)C)cc2)c(C)c1	75*	-1	i	4	.
O=c1cc(O)c2ccccc2n1Cc1ccccc1F	9	-1	i	4	0.11
Clc1ccc(C2=Nn3c(nnc3-c3n[nH]c4c3CCC4)SC2)cc1Cl	-26	-1	i	19*	.
COc1cccc(-c2csc(N3CCN(C(=O)Nc4ccccc4Cl)CC3)n2)c1	.	1	i	2	-0.44
CSc1nc2ccc(S(=O)(=O)N3CCCCC3)cc2s1	21	-4	i	1	0.00014
CC1CN(Cc2nc3c(c(=O)n(C)c(=O)n3C)n2CCc2ccccc2)CC(C)O1 (stereo unspecified)	76*	.	i	3	0.68
NC(=O)[C@@H]1CCCNc2c(I)cc([N+](=O)[O-])cc2C(=O)N[C@@H](CO)C(=O)NCC(=O)N1	20	1	i	3	-0.0005
CCOC(=O)COc1ccc2c(C#N)c3ccccn3c2c1	.	0	i	1	-0.26
CCCOc1ccc(N2C(=O)C/C(=C\c3ccccc3)C2=O)cc1	.	-1	i	.	.
CCc1ccc(NC(=S)NNC(=O)c2ccccc2OC(F)F)cc1	-3	13	i	16*	.
Cc1[nH]c2c([N+](=O)[O-])cccc2c1C	.	-6	i	.	.
c1ccc2c(c1)[nH]c1c(N3CCSCC3)ncnc12	94*	.	.	4	-1.5
Cc1cc(C)c(OCC(=O)Nc2cccc(NC(=O)c3ccco3)c2)c(Br)c1	-13	0	i	4	-0.99
SMILES	Insulin prom inh	bCat nuc transl	HSV augment	MT stabilizer	ROMK primary
O=C(c1ccco1)N1CCN(c2nc(C(F)(F)F)nc3c2nnn3Cc2ccccc2)CC1	-14	-2	i	3	.
O=C(N/N=C/c1ccc(Cl)cc1Cl)c1n[nH]c2c1CCCC2	20	20	i	22*	.
Cc1cccc2sc(NNC(=O)c3ccc(S(=O)(=O)N4CCc5ccccc5C4)cc3)nc12	71*	-6	.	6	0.85
O=C(c1cccs1)N1CCC(c2ccccc2)C1 (stereo unspecified)	79*	.	i	4	.
O=C(Cc1ncc(C(F)(F)F)cc1Cl)NCCc1ccccc1	-9	1	i	4	-0.37
CCOC(=O)N1CCC(NC(=O)c2ccc3c(Cl)c4c(nc3c2)CCCC4)CC1	-20	-1	i	5	-2.5*
CC(C)Nc1nnc(SC(C)C(=O)Nc2ccc(Cl)cn2)s1 (stereo unspecified)	18	-1	i	3	0.026
Cc1cc2c(cc(C(=O)OCC(=O)NCc3ccco3)n2C)s1	-11	44	i	51*	.
Cc1cc(NC(=O)Nc2cccc(C)c2C)no1	43	-6	i	4	0.54
CCC(C(=O)NCc1ccco1)N(C(=O)CNS(=O)(=O)c1ccc(C)cc1)c1ccccc1OC (stereo unspecified)	-39	-2	i	3	0.79
Cc1cccc(CN2C(=O)N/C(=C/c3ccc(C)s3)C2=O)c1	-96	67*	i	53*	.
